≈ marks a conversion by molar mass, not a printed value.
Columns and labels:
Assay type in all cases: functional
[1] = tested on: Enterococcus faecalis; assay: Antibacterial activity against Enterococcus faecalis 14-1 after 18 to 24 hrs by two-fold serial dilution method
How it was run: (§1)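 Twofold serial dilution in agar media against Gram-positive and Gram-negative strains. Plates incubated at 35 °C for 18–24 h. MIC read as the lowest compound concentration giving complete inhibition of bacterial growth.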

[2] = tested on: Staphylococcus epidermidis; assay: Antibacterial activity against methicillin-resistant Staphylococcus epidermidis 14-37 after 18 to 24 hrs by two-fold serial dilution method
How it was run: (§2)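 Agar media, standard twofold serial dilution. MIC is the lowest concentration giving complete inhibition of bacterial growth after incubation at 35 °C for 18–24 h. Ciprofloxacin and levofloxacin were run as comparators.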

[3] = tested on: Pseudomonas aeruginosa; assay: Antibacterial activity against Pseudomonas aeruginosa 14-16 after 18 to 24 hrs by two-fold serial dilution method; how it was run: as §1
[4] = tested on: Staphylococcus aureus; assay: Antibacterial activity against methicillin-resistant Staphylococcus aureus 14-5 after 18 to 24 hrs by two-fold serial dilution method; how it was run: as §2
[5] = tested on: Klebsiella pneumoniae; assay: Antibacterial activity against extended-spectrum beta-lactamase producing Klebsiella pneumoniae 14-17 after 18 to 24 hrs by two-fold serial dilution method; how it was run: as §1
[6] = tested on: Klebsiella pneumoniae; assay: Antibacterial activity against Klebsiella pneumoniae 14-2 after 18 to 24 hrs by two-fold serial dilution method; how it was run: as §1
[7] = tested on: Enterococcus faecium; assay: Antibacterial activity against Enterococcus faecium 14-6 after 18 to 24 hrs by two-fold serial dilution method; how it was run: as §1
[8] = tested on: Klebsiella pneumoniae; assay: Antibacterial activity against Klebsiella pneumoniae 14-4 after 18 to 24 hrs by two-fold serial dilution method; how it was run: as §1
[9] = tested on: Escherichia coli; assay: Antibacterial activity against Escherichia coli 14-1 after 18 to 24 hrs by two-fold serial dilution method; how it was run: as §1
[10] = tested on: Streptococcus pneumoniae; assay: Antibacterial activity against methicillin-resistant Streptococcus pneumoniae ATCC 19615 after 18 to 24 hrs by two-fold serial dilution method; how it was run: as §2
[11] = tested on: Escherichia coli; assay: Antibacterial activity against Escherichia coli 14-2 after 18 to 24 hrs by two-fold serial dilution method; how it was run: as §1
[12] = tested on: Pseudomonas aeruginosa; assay: Antibacterial activity against Pseudomonas aeruginosa 14-15 after 18 to 24 hrs by two-fold serial dilution method; how it was run: as §1
[13] = tested on: Staphylococcus aureus; assay: Antibacterial activity against methicillin-sensitive Staphylococcus aureus 14-1 after 18 to 24 hrs by two-fold serial dilution method; how it was run: as §1
[14] = tested on: Staphylococcus epidermidis; assay: Antibacterial activity against methicillin-resistant Staphylococcus epidermidis 14-22 after 18 to 24 hrs by two-fold serial dilution method; how it was run: as §2
[15] = tested on: Pseudomonas aeruginosa; assay: Antibacterial activity against Pseudomonas aeruginosa ATCC 27853 after 18 to 24 hrs by two-fold serial dilution method; how it was run: as §1
[16] = tested on: Staphylococcus aureus; assay: Antibacterial activity against methicillin-resistant Staphylococcus aureus 14-4 after 18 to 24 hrs by two-fold serial dilution method; how it was run: as §2
[17] = tested on: Klebsiella pneumoniae; assay: Antibacterial activity against Klebsiella pneumoniae 14-3 after 18 to 24 hrs by two-fold serial dilution method; how it was run: as §1
[18] = tested on: Klebsiella pneumoniae; assay: Antibacterial activity against extended-spectrum beta-lactamase producing Klebsiella pneumoniae 14-19 after 18 to 24 hrs by two-fold serial dilution method; how it was run: as §1
[19] = tested on: Escherichia coli; assay: Antibacterial activity against Escherichia coli ATCC 25922 after 18 to 24 hrs by two-fold serial dilution method; how it was run: as §1
[20] = tested on: Staphylococcus aureus; assay: Antibacterial activity against methicillin-sensitive Staphylococcus aureus 14-3 after 18 to 24 hrs by two-fold serial dilution method; how it was run: as §1
[21] = tested on: Staphylococcus epidermidis; assay: Antibacterial activity against methicillin-sensitive Staphylococcus epidermidis 14-2 after 18 to 24 hrs by two-fold serial dilution method; how it was run: as §1
[22] = tested on: Staphylococcus epidermidis; assay: Antibacterial activity against methicillin-resistant Staphylococcus epidermidis 14-21 after 18 to 24 hrs by two-fold serial dilution method; how it was run: as §2
[23] = tested on: Enterococcus faecium; assay: Antibacterial activity against Enterococcus faecium 14-2 after 18 to 24 hrs by two-fold serial dilution method; how it was run: as §1
[24] = tested on: Pseudomonas aeruginosa; assay: Antibacterial activity against Pseudomonas aeruginosa 14-14 after 18 to 24 hrs by two-fold serial dilution method; how it was run: as §1
[25] = tested on: Staphylococcus aureus; assay: Antibacterial activity against Staphylococcus aureus CMCC 26003 after 18 to 24 hrs by two-fold serial dilution method; how it was run: as §1
[26] = tested on: Enterococcus faecium; assay: Antibacterial activity against Enterococcus faecium 14-5 after 18 to 24 hrs by two-fold serial dilution method; how it was run: as §1
[27] = tested on: Pseudomonas aeruginosa; assay: Antibacterial activity against Pseudomonas aeruginosa 14-9 after 18 to 24 hrs by two-fold serial dilution method; how it was run: as §1
[28] = tested on: Staphylococcus epidermidis; assay: Antibacterial activity against methicillin-resistant Staphylococcus epidermidis 14-39 after 18 to 24 hrs by two-fold serial dilution method; how it was run: as §2
[29] = tested on: Klebsiella pneumoniae; assay: Antibacterial activity against Klebsiella pneumoniae 14-1 after 18 to 24 hrs by two-fold serial dilution method; how it was run: as §1
[30] = tested on: Escherichia coli; assay: Antibacterial activity against extended-spectrum beta-lactamase producing Escherichia coli 14-1 after 18 to 24 hrs by two-fold serial dilution method; how it was run: as §1
[31] = tested on: Enterococcus faecalis; assay: Antibacterial activity against Enterococcus faecalis 14-2 after 18 to 24 hrs by two-fold serial dilution method; how it was run: as §1
[32] = tested on: Staphylococcus aureus; assay: Antibacterial activity against methicillin-sensitive Staphylococcus aureus 14-4 after 18 to 24 hrs by two-fold serial dilution method; how it was run: as §1
[33] = tested on: Escherichia coli; assay: Antibacterial activity against extended-spectrum beta-lactamase producing Escherichia coli 14-2 after 18 to 24 hrs by two-fold serial dilution method; how it was run: as §1
[34] = tested on: Klebsiella pneumoniae; assay: Antibacterial activity against extended-spectrum beta-lactamase producing Klebsiella pneumoniae 14-18 after 18 to 24 hrs by two-fold serial dilution method; how it was run: as §1
[35] = tested on: Mycobacterium tuberculosis; assay: Antimycobacterial activity against Mycobacterium tuberculosis H37Rv ATCC 27294 incubated for 7 days by microplate Alamar Blue assay; conditions: H37Rv ATCC 27294, 168 h
How it was run: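 Fluorescence read-out. MIC is the lowest concentration that reduces fluorescence by at least 90% relative to the mean of replicate bacterium-only controls. Isoniazid and rifampicin were included as reference drugs.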

CCO/N=C1/CN(c2c(F)cc3c(=O)c(C(=O)O)cn([C@@H]4C[C@@H]4F)c3c2OC)CC1CNC1CC1 (some centres undefined)
MIC [1]: 32 µg/mL (≈ 65.2 µM)
MIC [2]: 8 µg/mL (≈ 16.3 µM)
MIC [3]: 32 µg/mL (≈ 65.2 µM)
MIC [4]: 16 µg/mL (≈ 32.6 µM)
MIC [5]: 32 µg/mL (≈ 65.2 µM)
MIC [6]: > 32 µg/mL
MIC [7]: 16 µg/mL (≈ 32.6 µM)
MIC [8]: > 32 µg/mL
MIC [9]: > 32 µg/mL
MIC [10]: 0.25 µg/mL (≈ 0.51 µM)
MIC [11]: > 32 µg/mL
MIC [12]: 32 µg/mL (≈ 65.2 µM)
MIC [13]: 8 µg/mL (≈ 16.3 µM)
MIC [14]: 8 µg/mL (≈ 16.3 µM)
MIC [15]: 16 µg/mL (≈ 32.6 µM)
MIC [16]: 8 µg/mL (≈ 16.3 µM)
MIC [17]: > 32 µg/mL
MIC [18]: > 32 µg/mL
MIC [19]: 2 µg/mL (≈ 4.08 µM)
MIC [20]: 0.03 µg/mL (≈ 0.0612 µM)
MIC [21]: 16 µg/mL (≈ 32.6 µM)
MIC [22]: 8 µg/mL (≈ 16.3 µM)
MIC [23]: 8 µg/mL (≈ 16.3 µM)
MIC [24]: 32 µg/mL (≈ 65.2 µM)
MIC [25]: 0.06 µg/mL (≈ 0.122 µM)
MIC [26]: 4 µg/mL (≈ 8.15 µM)
MIC [27]: 32 µg/mL (≈ 65.2 µM)
MIC [28]: 4 µg/mL (≈ 8.15 µM)
MIC [29]: > 32 µg/mL
MIC [30]: 4 µg/mL (≈ 8.15 µM)
MIC [31]: 2 µg/mL (≈ 4.08 µM)
MIC [32]: 0.06 µg/mL (≈ 0.122 µM)
MIC [33]: > 32 µg/mL
MIC [34]: 32 µg/mL (≈ 65.2 µM)

CCO/N=C1/CN(c2nc3c(cc2F)c(=O)c(C(=O)O)cn3C2CC2)CC1(C)CNC1CC1 (centres undefined)
MIC [1]: 16 µg/mL (≈ 35 µM)
MIC [2]: 2 µg/mL (≈ 4.37 µM)
MIC [3]: 32 µg/mL (≈ 69.9 µM)
MIC [4]: 4 µg/mL (≈ 8.74 µM)
MIC [5]: 64 µg/mL (≈ 140 µM)
MIC [6]: 64 µg/mL (≈ 140 µM)
MIC [7]: 4 µg/mL (≈ 8.74 µM)
MIC [8]: > 128 µg/mL
MIC [9]: > 128 µg/mL
MIC [10]: 0.25 µg/mL (≈ 0.546 µM)
MIC [11]: > 128 µg/mL
MIC [12]: 64 µg/mL (≈ 140 µM)
MIC [13]: 0.25 µg/mL (≈ 0.546 µM)
MIC [14]: 4 µg/mL (≈ 8.74 µM)
MIC [15]: 32 µg/mL (≈ 69.9 µM)
MIC [16]: 4 µg/mL (≈ 8.74 µM)
MIC [17]: 128 µg/mL (≈ 280 µM)
MIC [18]: 64 µg/mL (≈ 140 µM)
MIC [19]: 1 µg/mL (≈ 2.19 µM)
MIC [20]: 0.5 µg/mL (≈ 1.09 µM)
MIC [21]: 8 µg/mL (≈ 17.5 µM)
MIC [22]: 4 µg/mL (≈ 8.74 µM)
MIC [23]: 4 µg/mL (≈ 8.74 µM)
MIC [24]: 128 µg/mL (≈ 280 µM)
MIC [25]: < 0.008 µg/mL
MIC [26]: 8 µg/mL (≈ 17.5 µM)
MIC [27]: 32 µg/mL (≈ 69.9 µM)
MIC [28]: 4 µg/mL (≈ 8.74 µM)
MIC [29]: 64 µg/mL (≈ 140 µM)
MIC [30]: 32 µg/mL (≈ 69.9 µM)
MIC [31]: 0.125 µg/mL (≈ 0.273 µM)
MIC90 [35]: < 0.25 µg/mL
MIC [32]: 0.25 µg/mL (≈ 0.546 µM)
MIC [33]: > 128 µg/mL
MIC [34]: 64 µg/mL (≈ 140 µM)

Reference: ChEMBL document CHEMBL3734675, “Synthesis, antimycobacterial and antibacterial activity of fluoroquinolone derivatives containing an 3-alkoxyimino-4-(cyclopropylanimo)methylpyrrolidine moiety” (2015)
